From ChEMBL document CHEMBL4196174, “Discovery of Indole Derivatives as Novel and Potent Dengue Virus Inhibitors” (J Med Chem, 2018)
≈ marks a conversion by molar mass, not a printed value.

Assays:
dengue virus type 2 = assay: Antiviral activity against Dengue virus 2 Rega infected in African green monkey Vero cells assessed as reduction in viral yield after 4 days by qRT-PCR analysis; format: functional, organism-based
Summary of the method: (§1)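 Virus yield reduction in Vero cells (seeded 5×10^4/well). Next day infected with DENV (MOI 0.01) in assay medium (MEM, 2% FBS, 0.075% bicarbonate, 2 mM L-glutamine). After 1 h, input virus was removed and cells rinsed 3 times. Medium with 3- or 5-fold compound serial dilutions was then added. Incubation was 4 days (DENV-2, DENV-4) or 7 days (DENV-1, DENV-3). Supernatant viral RNA was measured by RT-qPCR, and EC50 obtained by logarithmic interpolation.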

[1] = (§2) Cytotoxicity against African green monkey Vero cells assessed as cell growth inhibition after 4 days by MTS/PMS method; format: cell-based; conditions: chlorocebus sabaeus, Vero cells
Summary of the method: (§3)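 Cytotoxicity run as in the yield assay, but without virus. Vero cells (5×10^4/well) were exposed to 3- or 5-fold serial dilutions in MEM with 2% FBS. Viability was read by the MTS/PMS colorimetric method. CC50 was derived by logarithmic interpolation.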

Salmonella typhimurium [2] = assay: Mutagenicity in Salmonella typhimurium in presence of human liver S9 fraction by Ames test; format: toxicity, organism-based; conditions: salmonella enterica subsp. enterica serovar typhimurium
Salmonella typhimurium [3] = assay: Mutagenicity in Salmonella typhimurium in absence of human liver S9 fraction by Ames test; format: toxicity, organism-based; conditions: salmonella enterica subsp. enterica serovar typhimurium
dengue virus type 1 = assay: Antiviral activity against Dengue virus 1 Djibouti D1/H/IMTSSA/98/606 infected in African green monkey Vero cells assessed as reduction in viral yield after 7 days by qRT-PCR analysis; format: functional, organism-based; conditions: Djibouti D1/H/IMTSSA/98/606, Vero, 168 h; summary of the method: as §1
dengue virus type 3 = assay: Antiviral activity against Dengue virus 3 H87 infected in African green monkey Vero cells assessed as reduction in viral yield after 7 days by qRT-PCR analysis; format: functional, organism-based; conditions: 168 h; summary of the method: as §1
dengue virus type 4 = assay: Antiviral activity against Dengue virus 4 DAKHD34460 infected in African green monkey Vero cells assessed as reduction in viral yield after 4 days by qRT-PCR analysis; format: functional, organism-based; conditions: 96 h; summary of the method: as §1
[4] = Solubility of the compound in DMSO solution at pH 7.4; format: physicochemical
Summary of the method: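 Solubility measured at pH 7.4, starting from a DMSO solution.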

[5] = Drug metabolism in human liver microsomes after 15 mins; format: ADME, microsome; conditions: for metabolised at 0.25 h: liver microsomes, read-out: Drug metabolism
Summary of the method: (§4)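 Percentage of compound metabolized after 15 min incubation with human or rat liver microsomes.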

[6] = Drug metabolism in rat liver microsomes after 15 mins; format: ADME, microsome; conditions: for metabolised at 0.25 h: liver microsomes, read-out: Drug metabolism; summary of the method: as §4
Vero = assay: as §2; format: cell-based; conditions: chlorocebus sabaeus, vero, 96 h; summary of the method: as §3

EC50 (dengue virus type 2; Dengue virus, Rega, Vero, 96 h)	Compound	CC50 at 96 h [1]	also measured
3.3 µM	COc1nc(NC(C(=O)c2c[nH]c3ccccc23)c2ccccc2)ns1 (configuration not stated)	90 µM	–
0.018 µM	CCOc1cc(NC(C(=O)c2c[nH]c3ccccc23)c2ccccc2)cc(OC)c1 (configuration not stated)	13 µM	–
0.028 µM	COc1cccc(NC(C(=O)c2c[nH]c3ccccc23)c2cc3ccccn3n2)c1 (configuration not stated)	26 µM	–
15 µM	O=C(c1c[nH]c2ccccc12)C(NC1CCCC1)c1ccccc1 (configuration not stated)	86 µM	–
0.106 µM	COc1cc(NC(C(=O)c2c[nH]c3ccc(CO)cc23)c2ccccc2)cc(OC)c1 (configuration not stated)	65 µM	–
0.013 µM	COc1cccc(NC(C(=O)c2c[nH]c3cc(Cl)ccc23)c2ccccc2)c1 (configuration not stated)	13 µM	–
1.7 µM	O=C(c1c[nH]c2ccccc12)C(Nc1cc(F)cc(F)c1)c1ccccc1 (configuration not stated)	23 µM	–
0.043 µM	COc1cccc(NC(C(=O)c2c[nH]c3cc(OC)ccc23)c2ccccc2)c1 (configuration not stated)	13 µM	–
0.134 µM	COc1cccc(NC(C(=O)c2c[nH]c3ccccc23)c2ccsc2)c1 (configuration not stated)	15 µM	–
1.7 µM	COc1cc(NC(C(=O)c2c[nH]c3ccccc23)c2ccccc2)cc(OCCN(C)C)c1 (configuration not stated)	13 µM	–
0.073 µM	COc1cccc(NC(C(=O)c2c[nH]c3ccccc23)c2ccccc2)c1 (configuration not stated)	18 µM	Activity (Salmonella typhimurium [2]): Non-Toxic; Activity (Salmonella typhimurium [3]): Non-Toxic
0.269 µM	COc1cccc(NC(C(=O)c2c[nH]c3ccccc23)c2cccc(C)c2)c1 (configuration not stated)	20 µM	–
0.015 µM	COc1cc(NC(C(=O)c2c[nH]c3ccccc23)c2cccnc2)cc(OC)c1 (configuration not stated)	69 µM	EC50 (dengue virus type 1): 0.173 µM; EC50 (dengue virus type 3): 0.31 µM; EC50 (dengue virus type 4): 2.5 µM
0.004 µM	COc1cc(NC(C(=O)c2c[nH]c3ccccc23)c2ccc(F)cc2)cc(OC)c1 (configuration not stated)	13 µM	–
0.181 µM	COc1cc(NC(C(=O)c2c[nH]c3ccc(CCO)cc23)c2ccccc2)cc(OC)c1 (configuration not stated)	56 µM	–
0.024 µM	COc1cccc(NC(C(=O)c2c[nH]c3cccc(Cl)c23)c2ccccc2)c1 (configuration not stated)	18 µM	–
0.065 µM	COc1cc(CO)cc(NC(C(=O)c2c[nH]c3ccccc23)c2ccccc2)c1 (configuration not stated)	71 µM	solubility ([4]; read-out: solubility): 50 µM (≈ 19.3 µg/mL); metabolised at 0.25 h [5]: 18%; metabolised at 0.25 h [6]: 85%
6.3 µM	COc1ccnc(NC(C(=O)c2c[nH]c3ccccc23)c2ccccc2)c1 (configuration not stated)	95 µM	–
1.2 µM	COc1cccc(NC(C(=O)c2c[nH]c3ccccc23)c2ccc3nccnc3c2)c1 (configuration not stated)	19 µM	–
6.1 µM	O=C(c1c[nH]c2ccccc12)C(Nc1ccc2[nH]c(=O)oc2c1)c1ccccc1 (configuration not stated)	15 µM	–
0.041 µM	COc1cccc(NC(C(=O)c2c[nH]c3ccccc23)c2ccc(C#N)cc2)c1 (configuration not stated)	14 µM	–
0.288 µM	COc1cc(NC(C(=O)c2c[nH]c3cccc(CO)c23)c2ccccc2)cc(OC)c1 (configuration not stated)	71 µM	–
0.051 µM	COc1cccc(NC(C(=O)c2c[nH]c3c(C)cccc23)c2ccccc2)c1 (configuration not stated)	> 135 µM	–
0.138 µM	COc1cccc(NC(C(=O)c2c[nH]c3ccccc23)c2ccncc2)c1 (configuration not stated)	16 µM	–
1.4 µM	COc1cc(NC(C(=O)c2c[nH]c3cccc(CCCO)c23)c2ccccc2)cc(OC)c1 (configuration not stated)	55 µM	–
0.02 µM	COc1cc(F)cc(NC(C(=O)c2c[nH]c3ccccc23)c2ccccc2)c1 (configuration not stated)	22 µM	–
2.1 µM	N#Cc1cccc(NC(C(=O)c2c[nH]c3ccccc23)c2ccccc2)c1 (configuration not stated)	14 µM	–
0.085 µM	COc1cc(NC(C(=O)c2c[nH]c3ccccc23)c2ccccc2)cc(OCCCO)c1 (configuration not stated)	50 µM	solubility ([4]; read-out: solubility): 30 µM (≈ 12.9 µg/mL); metabolised at 0.25 h [5]: 8%; metabolised at 0.25 h [6]: 67%

EC50 (dengue virus type 2; Dengue virus, Rega, Vero, 96 h)	Compound	CC50 at 96 h [1]	also measured
0.096 µM	COc1cccc(NC(C(=O)c2c[nH]c3ccccc23)c2ccccc2C)c1 (configuration not stated)	14 µM	–
0.138 µM	COc1cccc(NC(C(=O)c2c[nH]c3ccccc23)c2cccnc2)c1 (configuration not stated)	71 µM	–
0.034 µM	COc1cccc(NC(C(=O)c2c[nH]c3ccc(F)cc23)c2ccccc2)c1 (configuration not stated)	13 µM	–
0.122 µM	COc1cccc(NC(C(=O)c2c[nH]c3cccc(F)c23)c2ccccc2)c1 (configuration not stated)	21 µM	–
2.5 µM	COc1ccc(OC)c(NC(C(=O)c2c[nH]c3ccccc23)c2ccccc2)c1 (configuration not stated)	15 µM	–
2.4 µM	O=C(c1c[nH]c2ccccc12)C(Nc1cccc(F)c1)c1ccccc1 (configuration not stated)	12 µM	–
6.5 µM	CS(=O)(=O)c1cccc(NC(C(=O)c2c[nH]c3ccccc23)c2ccccc2)c1 (configuration not stated)	65 µM	–
0.837 µM	COc1cccc(NC(C(=O)c2c[nH]c3ccccc23)c2cnccn2)c1 (configuration not stated)	65 µM	–
0.073 µM	COc1cccc(NC(C(=O)c2c[nH]c3ccccc23)c2ccc(C)nc2)c1 (configuration not stated)	73 µM	–
0.484 µM	COc1cncc(NC(C(=O)c2c[nH]c3ccccc23)c2ccccc2)n1 (configuration not stated)	68 µM	–
0.013 µM	COc1cc(NC(C(=O)c2c[nH]c3ccccc23)c2ccc(F)cc2)cc(OCCO)c1 (configuration not stated)	46 µM	solubility ([4]; read-out: solubility): 27 µM (≈ 11.7 µg/mL); metabolised at 0.25 h [5]: 7%; metabolised at 0.25 h [6]: 23%
0.022 µM	COc1cccc(NC(C(=O)c2c[nH]c3ccccc23)c2ccc(C)cc2)c1 (configuration not stated)	20 µM	–
0.59 µM	COc1cccc(NC(C(=O)c2c[nH]c3ccccc23)c2cc(C)on2)c1 (configuration not stated)	50 µM	–
0.007 µM	COc1cc(NC(C(=O)c2c[nH]c3ccc(F)cc23)c2ccccc2)cc(OC)c1 (configuration not stated)	13 µM	EC50 (dengue virus type 1): 0.247 µM; EC50 (dengue virus type 3): 0.68 µM; EC50 (dengue virus type 4): 4.8 µM; Activity (Salmonella typhimurium [2]): Non-Toxic; Activity (Salmonella typhimurium [3]): Non-Toxic
0.045 µM	COc1cccc(NC(C(=O)c2c[nH]c3cc(F)ccc23)c2ccccc2)c1 (configuration not stated)	15 µM	–
0.057 µM	COc1cccc(NC(C(=O)c2c[nH]c3c(F)cccc23)c2ccccc2)c1 (configuration not stated)	14 µM	–
0.297 µM	COc1cccc(NC(C(=O)c2c[nH]c3ccccc23)c2ccco2)c1 (configuration not stated)	16 µM	–
0.926 µM	O=C(c1c[nH]c2ccccc12)C(Nc1cccc(OC(F)(F)F)c1)c1ccccc1 (configuration not stated)	5 µM	–
4.2 µM	COc1cccc(NC(C(=O)c2c[nH]c3ccccc23)c2ccccc2)c1OC (configuration not stated)	> 129 µM	–
0.025 µM	COc1cccc(NC(C(=O)c2c[nH]c3ccccc23)c2ccc(F)cc2)c1 (configuration not stated)	14 µM	–
1.6 µM	COc1cccc(NC(C(=O)c2c[nH]c3ccccc23)c2ccc(S(C)(=O)=O)cc2)c1 (configuration not stated)	> 115 µM	–
0.391 µM	COc1cccc(NC(C(=O)c2c[nH]c3ccccc23)c2cncnc2)c1 (configuration not stated)	100 µM	–
0.406 µM	COc1cc(NC(C(=O)c2c[nH]c3c(CCS(C)(=O)=O)cccc23)c2ccccc2)cc(OC)c1 (configuration not stated)	> 102 µM	–
0.288 µM	COc1cccc(NC(C(=O)c2c[nH]c3ccccc23)c2ccccc2)n1 (configuration not stated)	16 µM	–
5 µM	O=C(c1c[nH]c2ccccc12)C(Nc1cccnc1)c1ccccc1 (configuration not stated)	54 µM	–
–	COc1cc(NC(C(=O)c2c[nH]c3ccccc23)c2ccccc2)cc(OCCO)c1 (racemic)	–	EC50 (dengue virus type 2; vero): 0.059 µM; CC50 (Vero): 47 µM; solubility [4]: 60 µM (≈ 25 µg/mL); Drug metabolism ([5]; microsomes, 0.25 h): 13%; Drug metabolism ([6]; microsomes, 0.25 h): 37%
–	COc1cc(NC(C(=O)c2c[nH]c3ccccc23)c2ccccc2)cc(OCCO)c1 (single isomer, unassigned; (-))	–	EC50 (dengue virus type 2; vero): 0.456 µM; CC50 (Vero): 77 µM
